From ChEMBL document CHEMBL4765230, “Discovery of Orally Efficacious Phosphoinositide 3-Kinase δ Inhibitors with Improved Metabolic Stability” (J Med Chem, 2016)

How the values were obtained:
PI3K p110 beta/p85 alpha = PI3K p110 beta/p85 alpha (Homo sapiens, UniProt P42338); assay: Inhibition of recombinant human full-length N-terminal His-tagged PI3K p110beta/p85alpha using […] as substrate measured after 30 mins by TR-FRET assay; format: protein-complex assay
Rattus norvegicus [1] = assay: Antiarthritic activity in Lewis rat model of Freund's incomplete adjuvant-induced arthritis assessed as reduction in ankle swelling at 3 mg/kg, po bid administered for 7 days at 12 hrs interval starting from day 10 to day 16 post-immunization by caliper method relative to control; format: functional; design: scale not given: the % may be the effect or the level left; conditions: time 7 day
Procedure, shortened: (§1)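 Established collagen-induced arthritis in female Lewis rats; oral dosing twice daily for 7 days from day 10 after second immunization. Right and left ankle diameters measured by caliper daily, days 9–18; ankle diameter AUC over days 11–18 compared with arthritic vehicle group (ANOVA, p < 0.05). n = 8/treatment group.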

[2] = Inhibition of CYP450 (unknown origin) at 25 uM; format: ADME; conditions: human
[3] = Selectivity index, ratio of IC50 for inhibition of human full length PI3K p110gamma to IC50 for inhibition of human full length PI3K p110delta/p85alpha
[4] = MRT in rhesus monkey at 1 mg/kg, iv measured over 24 hrs by LC/MS/MS analysis; format: ADME, organism-based, Macaca mulatta; conditions: in vivo
Procedure, shortened: (§2)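 Intravenous 1 mg/kg and oral 5 mg/kg doses. Vehicle: 5% ethanol/55% PEG 400/40% water for rats and dogs; 5% ethanol/22% PEG 400/73% water for cynomolgus; 5% ethanol/25% PEG 400/70% water for rhesus. Half-life and MRT from iv; mean ± SD, n = 3 per route.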

[5] = Mutagenecity in Salmonella typhimurium by Ames test; format: toxicity; conditions: salmonella enterica subsp. enterica serovar typhimurium
[6] = biological target: T1, Phosphatidylinositol 4,5-bisphosphate 3-kinase catalytic subunit delta isoform (Homo sapiens, UniProt O00329); assay: Inhibition of PI3Kdelta in human whole blood assessed as inhibition of BCR-induced B-cell activation
T1 sequence (O00329 whole entry): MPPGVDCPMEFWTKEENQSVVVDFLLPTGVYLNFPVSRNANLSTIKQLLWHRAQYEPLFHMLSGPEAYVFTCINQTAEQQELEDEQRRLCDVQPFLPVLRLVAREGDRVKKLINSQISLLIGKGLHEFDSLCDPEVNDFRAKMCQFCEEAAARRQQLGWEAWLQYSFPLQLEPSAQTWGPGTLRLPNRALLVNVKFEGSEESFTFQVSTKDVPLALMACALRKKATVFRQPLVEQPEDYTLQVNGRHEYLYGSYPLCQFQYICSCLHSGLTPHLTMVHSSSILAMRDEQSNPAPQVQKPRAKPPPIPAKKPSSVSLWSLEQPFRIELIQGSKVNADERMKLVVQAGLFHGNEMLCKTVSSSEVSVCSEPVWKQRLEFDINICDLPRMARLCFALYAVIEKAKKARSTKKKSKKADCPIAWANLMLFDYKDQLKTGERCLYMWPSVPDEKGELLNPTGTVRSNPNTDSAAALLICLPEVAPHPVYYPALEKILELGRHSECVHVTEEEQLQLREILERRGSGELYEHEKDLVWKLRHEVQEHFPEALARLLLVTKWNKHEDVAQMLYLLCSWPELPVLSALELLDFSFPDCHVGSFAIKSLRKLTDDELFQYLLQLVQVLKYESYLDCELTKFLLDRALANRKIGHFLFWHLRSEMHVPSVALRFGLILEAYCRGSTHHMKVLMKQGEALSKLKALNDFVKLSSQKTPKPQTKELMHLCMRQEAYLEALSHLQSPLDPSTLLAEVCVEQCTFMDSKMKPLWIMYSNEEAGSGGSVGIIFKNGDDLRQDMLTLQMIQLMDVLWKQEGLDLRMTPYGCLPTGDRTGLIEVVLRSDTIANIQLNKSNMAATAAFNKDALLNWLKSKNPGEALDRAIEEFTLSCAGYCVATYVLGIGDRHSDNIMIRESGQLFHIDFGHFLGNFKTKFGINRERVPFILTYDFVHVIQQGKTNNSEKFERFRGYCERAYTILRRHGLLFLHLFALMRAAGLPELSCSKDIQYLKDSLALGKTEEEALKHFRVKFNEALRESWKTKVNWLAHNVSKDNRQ

[7] = MRT in cynomolgus monkey at 1 mg/kg, iv measured over 24 hrs by LC/MS/MS analysis; format: ADME, organism-based, Macaca fascicularis; conditions: in vivo; procedure, shortened: as §2
[8] = Clearance in dog at 1 mg/kg, iv; format: ADME, organism-based, Canis lupus familiaris; conditions: in vivo
[9] = Clearance in Beagle dog at 1 mg/kg, iv measured over 24 hrs by LC/MS/MS analysis; format: ADME, organism-based, Canis lupus familiaris; conditions: in vivo; procedure, shortened: as §2
[10] = Oral bioavailability in Sprague-Dawley rat at 5 mg/kg measured over 24 hrs by LC/MS/MS analysis; format: ADME, organism-based; conditions: in vivo; procedure, shortened: as §2
Rattus norvegicus [11] = assay: Antiarthritic activity in Lewis rat model of Freund's incomplete adjuvant-induced arthritis assessed as reduction in ankle swelling at 0.3 mg/kg, po bid administered for 7 days at 12 hrs interval starting from day 10 to day 16 post-immunization by caliper method relative to control; format: functional; design: scale not given: the % may be the effect or the level left; conditions: time 7 day; procedure, shortened: as §1
Rattus norvegicus [12] = assay: Antiarthritic activity in Lewis rat model of Freund's incomplete adjuvant-induced arthritis assessed as reduction in ankle swelling at 1 mg/kg, po bid administered for 7 days at 12 hrs interval starting from day 10 to day 16 post-immunization by caliper method relative to control; format: functional; design: scale not given: the % may be the effect or the level left; conditions: time 7 day; procedure, shortened: as §1
[13] = Volume of distribution at steady state in cynomolgus monkey at 1 mg/kg, iv measured over 24 hrs by LC/MS/MS analysis; format: ADME, organism-based, Macaca fascicularis; conditions: in vivo, read-out: Vdss
Procedure, shortened: (§3)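 Single intravenous dose of 1 mg/kg. Vehicles: rats and dogs 5% ethanol/55% PEG 400/40% water; cynomolgus monkeys 5% ethanol/22% PEG 400/73% water; rhesus monkeys 5% ethanol/25% PEG 400/70% water. Plasma concentration–time data gave Vss and iv half-life. Reported as mean ± SD, n = 3.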

[14] = Oral bioavailability in Beagle dog at 5 mg/kg measured over 24 hrs by LC/MS/MS analysis; format: ADME, organism-based, Canis lupus familiaris; conditions: in vivo; procedure, shortened: as §2
[15] = Volume of distribution at steady state in rhesus monkey at 1 mg/kg, iv measured over 24 hrs by LC/MS/MS analysis; format: ADME, organism-based, Macaca mulatta; conditions: in vivo, read-out: Vdss; procedure, shortened: as §3
[16] = Chemical stability of the compound at pH 2 phosphate buffer assessed as time required for 50% hydrolytic degradation at 100 ug/ml and 40 degreeC by UPLC-UV analysis; format: physicochemical; conditions: dose 100 µg/ml, read-out: Time (converted)
Procedure, shortened: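 Compound diluted from acetonitrile or DMSO stock to 100 μg/mL final in 50 mM phosphate buffer, pH 2 (or pH 7), ionic strength 0.15 M NaCl, 40 °C in autosampler. Timed injections analysed by reverse-phase UPLC-UV (220 nm); pseudo-first-order kobs from ln c vs time; t50 and t90 calculated.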

[17] = Terminal half life in Beagle dog at 1 mg/kg, iv measured over 24 hrs by LC/MS/MS analysis; format: ADME, organism-based, Canis lupus familiaris; conditions: in vivo, read-out: beta t1/2 (converted); procedure, shortened: as §3
[18] = Plasma concentration in Lewis rat at 1 to 5 mg/kg, po measured at 12 hrs; format: ADME, organism-based; conditions: dose 1-5 mg/kg
Procedure, shortened: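 Female Lewis rats given a single oral dose of 1 or 5 mg/kg; plasma concentration–time profiles determined; mean ± SD, n = 3.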

[19] = Clearance in rat at 1 mg/kg, iv; format: ADME, organism-based; conditions: in vivo

Chain of PI3K p110 beta/p85 alpha (P27986 whole entry): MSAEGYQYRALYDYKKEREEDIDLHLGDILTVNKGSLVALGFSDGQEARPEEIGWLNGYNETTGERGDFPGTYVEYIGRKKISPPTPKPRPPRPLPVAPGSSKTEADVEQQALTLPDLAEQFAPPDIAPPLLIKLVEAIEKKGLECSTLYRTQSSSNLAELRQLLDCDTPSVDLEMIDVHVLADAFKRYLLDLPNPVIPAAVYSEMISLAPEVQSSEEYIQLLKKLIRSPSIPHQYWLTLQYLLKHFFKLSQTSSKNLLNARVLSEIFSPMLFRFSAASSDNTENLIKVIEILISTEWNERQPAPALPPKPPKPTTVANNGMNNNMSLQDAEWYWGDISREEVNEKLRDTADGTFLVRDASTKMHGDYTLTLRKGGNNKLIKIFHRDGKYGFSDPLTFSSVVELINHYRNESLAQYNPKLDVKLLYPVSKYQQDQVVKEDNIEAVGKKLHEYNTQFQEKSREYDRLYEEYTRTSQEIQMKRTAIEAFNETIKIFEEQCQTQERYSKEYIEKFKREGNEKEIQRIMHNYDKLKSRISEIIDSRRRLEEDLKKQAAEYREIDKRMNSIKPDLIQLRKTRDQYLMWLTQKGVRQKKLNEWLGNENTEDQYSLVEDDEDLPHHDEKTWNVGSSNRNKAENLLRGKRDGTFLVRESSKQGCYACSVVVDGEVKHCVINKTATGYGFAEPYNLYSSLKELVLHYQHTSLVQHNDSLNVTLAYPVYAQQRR
Chain of PI3K p110 beta/p85 alpha (P42338 whole entry): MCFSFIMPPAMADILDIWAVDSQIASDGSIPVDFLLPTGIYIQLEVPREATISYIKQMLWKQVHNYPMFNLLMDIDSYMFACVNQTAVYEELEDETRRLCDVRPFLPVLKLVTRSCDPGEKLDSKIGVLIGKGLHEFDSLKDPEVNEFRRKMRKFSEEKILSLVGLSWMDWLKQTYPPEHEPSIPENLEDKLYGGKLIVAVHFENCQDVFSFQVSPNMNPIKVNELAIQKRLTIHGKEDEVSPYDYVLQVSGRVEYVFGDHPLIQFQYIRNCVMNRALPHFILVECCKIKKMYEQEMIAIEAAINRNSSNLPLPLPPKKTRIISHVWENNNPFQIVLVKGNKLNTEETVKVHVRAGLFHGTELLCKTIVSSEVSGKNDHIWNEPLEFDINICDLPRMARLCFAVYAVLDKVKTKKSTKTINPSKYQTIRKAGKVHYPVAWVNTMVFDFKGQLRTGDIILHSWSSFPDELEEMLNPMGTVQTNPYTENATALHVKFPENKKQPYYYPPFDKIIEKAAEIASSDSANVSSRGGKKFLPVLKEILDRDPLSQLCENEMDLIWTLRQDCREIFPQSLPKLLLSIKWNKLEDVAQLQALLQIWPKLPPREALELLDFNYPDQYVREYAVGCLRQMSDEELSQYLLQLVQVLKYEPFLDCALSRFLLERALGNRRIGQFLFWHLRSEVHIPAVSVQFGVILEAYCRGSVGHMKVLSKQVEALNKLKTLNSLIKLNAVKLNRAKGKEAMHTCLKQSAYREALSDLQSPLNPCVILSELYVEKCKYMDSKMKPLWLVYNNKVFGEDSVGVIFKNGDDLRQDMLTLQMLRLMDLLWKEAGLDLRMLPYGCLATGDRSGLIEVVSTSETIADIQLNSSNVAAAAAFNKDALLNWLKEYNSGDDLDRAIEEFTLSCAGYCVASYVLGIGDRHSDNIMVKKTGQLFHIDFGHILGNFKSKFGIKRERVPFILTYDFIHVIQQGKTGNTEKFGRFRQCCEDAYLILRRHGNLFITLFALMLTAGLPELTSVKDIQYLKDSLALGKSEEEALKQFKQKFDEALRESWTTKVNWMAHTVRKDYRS

With `N#Cc1c(N)nc(N)nc1N[C@H](c1nc2c(F)ccc(Cl)c2c(=O)n1-c1cccnc1)C1CC1` [GS-9901] the IC50 (PI3K p110 beta/p85 alpha) was 100 nM, the Activity (Rattus norvegicus [1]) was 65% and the “inhibition (INH)” value [2] was “Not Active”. For the same compound, the Ratio IC50 [3] was 190, the MRT [4] was 2 h and the Activity [5] was “Non-Toxic”. It also gave an EC50 [6] of 2.4 nM, an MRT [7] of 3.05 h and a clearance [8] of 9 mL/min/kg. The clearance [9] was 9 mL/min/kg, the bioavailability [10] was 57% and the Activity (Rattus norvegicus [11]) was 31%. It also gave an Activity (Rattus norvegicus [12]) of 67%, a Vd [13] of 1.21 L/kg and a bioavailability [14] of 49%. For the same compound, the Vd [15] was 1.34 L/kg, the half-life at 100 ug/ml [16] was 20 h and the half-life [17] was 2.01 h. The concentration at 12 h [18] was over 32 nM and the clearance [19] was 7.17 mL/min/kg.
